Screening data (PubChem BioAssay)
The full list was thinned out, with hits kept by preference.
CHOP UPR activ = activators of apoptotic CHOP UPR arm, primary screen, cell-based, CHO-CHOP luciferase reporter, luminescence, uHTS; 330,000 compounds, 0.34% hits; activation, % at 10 µM; UPR activation; percent of tunicamycin response over DMSO baseline;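 active = at 10 µM dose, activation of 40% or more, normalized to positive control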
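Material: CHO-CHOP cells, stable luciferase reporter of PERK-eIF2a-CHOP signalling; quantity: 500 reporter cells seeded per well; buffer or medium: F12 medium containing 10% fetal bovine serum; compound: one dose, 10 µM in 0.5% DMSO; incubation: 6 h compound treatment, 37 °C; measured by: Steady-Glo luciferase luminescence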
XBP1 UPR activ = activators of adaptive XBP1 UPR arm, primary screen, cell-based, CHO-XBP1 luciferase reporter, luminescence, uHTS. IRE1-XBP1 UPR activation; percent of tunicamycin response, DMSO as zero. activation, % at 20 µM. 330,000 compounds, 0.33% hits. AID 463104, 2010;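 active = versus positive control, 20 µM dose yields 30% or more activation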
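Material: CHO-XBP1 cells stably carrying IRE1-XBP1-driven luciferase reporter / Amount: 1000 cells per well / Compound: 20 µM, 1% DMSO / Times: 6 h treatment, 37 °C / Detection: luciferase luminescence / Measure: % activation of reporter signal versus tunicamycin and DMSO controls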
CHOP inhibitor = inhibitors of CHOP promoter induction, primary screen, cell-based, unfolded protein response, luciferase reporter; CHO-K1 CHOP-promoter luciferase, tunicamycin-induced, 15-18 h; inhibition, % at 10 µM; 220,000 compounds, 3.8% hits;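 active = compounds that reduced the stress-induced luciferase reporter signal by more than about 70% of percent inhibition, limit read from the data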
Jurkat NFkB inh = inhibitors of induced NF-kB luciferase reporter, primary screen, TCR NF-kB activation inhibitor project, cell-based, luminescence, uHTS; inhibition, % at 4 µM; 330,000 compounds, 0.53% hits; Jurkat, PMA/ionomycin-induced NF-kB luciferase reporter; in the data active = inhibition above about 50%
697 NFkB inh = inhibitors of PMA/ionomycin-induced NF-kB reporter, 697 cells, primary screen, B-cell NF-kB inhibitor project, cell-based, luminescence, uHTS; 697 B-cell NF-kB luciferase reporter, 16 h; inhibition, % at 4 µM; 330,000 compounds, 0.33% hits; in the data active = inhibition above about 35%
Large screens that a line does not name were inactive.

C=CC[n+]1c(-c2ccc(OCC)cc2)csc1NNC(=O)Nc1ccccc1	CHOP inhibitor 73
Cc1cccc(-n2c(=O)[nH]c3c(C(N)=O)nc(-c4ccccc4Cl)nc32)c1	CHOP inhibitor 91
Cn1c(NCCO)nc2c1c(=O)n(Cc1ccc(F)cc1)c(=O)n2C	none (no result: CHOP inhibitor)
O=C(Nc1ncccc1O)c1ccc2c(c1)OCO2	none (no result: CHOP inhibitor)
Fc1ccc(CSc2nc3ncc(Br)cc3[nH]2)cc1	CHOP inhibitor 74
CCOc1ccc(/C=N/NC(=O)c2[nH]c3ccc(C)cc3c2C)cc1	none (no result: CHOP inhibitor)
CC(C)(C)n1nc(-c2ccc(Cl)cc2)c2c(N)ncnc21	CHOP inhibitor 84
CC(C)C[C@H](NC(=O)C1OC1C(=O)O)C(=O)NCCCCN=C(N)N (stereo not given in full)	none (no result: CHOP UPR activ, XBP1 UPR activ, Jurkat NFkB inh, 697 NFkB inh)
O=C(CN1C(=O)NC2(CCCCCCC2)C1=O)Nc1ccc(Cl)cc1	none (no result: CHOP inhibitor)
O=c1c2c([N+](=O)[O-])cc([N+](=O)[O-])cc2sn1Cc1ccccc1	none (no result: CHOP inhibitor)
CN1CCN(c2ccc(NC(=O)c3ccc(C#N)cc3F)cc2Cl)CC1	none
O=C(Nc1ccc(-c2nc3ccccc3o2)c(O)c1)c1cc(-n2cnnc2)ccc1Cl	CHOP inhibitor 92.2
COc1ccc(S(=O)(=O)/N=C2/C=CC(=O)C(C)=C2C)cc1	CHOP inhibitor 82
CC(C)(C)NC(=O)NC(=O)CN1CCN(c2ncc(C(F)(F)F)cc2Cl)CC1	CHOP inhibitor 78
Cc1ccc(-c2[nH]nc(N)c2N=Nc2cccc(Cl)c2C)cc1	CHOP inhibitor 92 (no result: CHOP UPR activ, XBP1 UPR activ, Jurkat NFkB inh, 697 NFkB inh)
CCOC(=O)c1cc(OC(=O)c2ccccc2OC)n(-c2ccccc2)n1	CHOP inhibitor 80
Cc1cc(NC(=O)CSc2nc3ccccc3c(=O)n2Cc2ccc(F)cc2)no1	CHOP inhibitor 78
c1ccc(Nc2cccc3c(Nc4ccccc4)cccc23)cc1	CHOP inhibitor 79
Cc1ccccc1NC(=O)COC(=O)c1ccc(S(C)(=O)=O)c([N+](=O)[O-])c1	CHOP inhibitor 103
O=C(CCCn1c(=O)c2ccccc2n(CC(=O)NCc2ccco2)c1=O)NCc1ccco1	CHOP inhibitor 72.8
CC(C)CNC(=O)CSc1nnc(-c2ccccn2)n1Cc1ccccc1	CHOP inhibitor 71.3
O=S(=O)(c1cc(Cl)ccc1Cl)N1CCCCC1	none
O=C(N/N=C/c1ccc(F)cc1)c1cc(-c2ccc3c(c2)OCO3)n[nH]1	none
CCCc1nc(-c2cc3ccc(C)cc3[nH]c2=O)no1	none
CCN(Cc1ccccc1)C(=O)CN1C(=O)NC2(CC(C)CC(C)(C)C2)C1=O (stereo not given)	none (no result: CHOP inhibitor)
O=C(CCN1C(=O)C2CCCCC2C1=O)Nc1nc(-c2ccccc2)cs1 (stereo not given)	none
CC(=O)Nc1ccc(N2CCN(c3ccc(C(F)(F)F)cn3)CC2)nc1	none
Cc1nc2ccc(Nc3ccncc3)cc2s1	none
CC(C)c1ccc(OCCCCCN2CCOCC2)cc1	none (no result: CHOP inhibitor)
C=CCNCCCOc1ccc(Cl)cc1C(C)(C)C	CHOP inhibitor 72
CC(=O)c1ccc(-n2nncc2C(C)(C)C)cc1	none
CCc1c(C)sc2nc(SCC(=O)Nc3cc(C)on3)n(CCOC)c(=O)c12	CHOP inhibitor 78
O=C(O)C(Cc1c[nH]c2ccccc12)NS(=O)(=O)c1cccc2nsnc12 (stereo not given)	none
Cc1cccc(C2(c3cccc(C)c3)CC2C(=O)Nc2ccc([N+](=O)[O-])cc2O)c1 (stereo not given)	CHOP inhibitor 103
CCOC(=O)C(Cc1ccc(O)cc1)NC(=O)CNC(=O)C1CCCN1C(=O)OC(C)(C)C (stereo not given)	none
O=C1N/C(=N/N=C/c2ccc(O)cc2)SC1Cc1ccccc1 (stereo not given)	none
Cc1[nH]c2ccccc2c1C(=O)C(=O)N1CCN(c2cccc(Cl)c2)CC1	none (no result: CHOP inhibitor)
COc1ccc(C(=O)Nc2ccccc2C(=O)Nc2cc(C)ccn2)cc1	none (no result: CHOP inhibitor)
CN(c1ccc(C(=O)N2CCCCC2)cc1)S(C)(=O)=O	CHOP inhibitor 79
CC(C)(NO)/C(=N\O)c1ccccc1	CHOP inhibitor 72
CCN(CC)C(=O)Oc1ccc(Br)c2ccccc12	none
O=C(Nc1ccc2oc(-c3cccnc3)nc2c1)c1cccnc1	none
CN1CCN(NC(=O)c2ccc(Cl)s2)CC1	none
CCOC(=O)NC(NCc1ccccc1Cl)(C(F)(F)F)C(F)(F)F	CHOP inhibitor 95.1
CCOC(=O)C(C(=O)OCC)c1cc(Br)c2noc3c2c1C(=O)c1ccccc1-3	CHOP inhibitor 110
CCCC(=O)NC(=S)Nc1cccc(Cl)c1N1CCCC1	CHOP inhibitor 81
CCc1nnc(NS(=O)(=O)c2ccc(NCc3cc(Cl)cc(Cl)c3O)cc2)s1	none (no result: CHOP inhibitor)
Cc1[nH]c2ccccc2c1NC(=O)CN1CCN(c2cccc(C(F)(F)F)c2)CC1	none
O=C(COC(=O)COc1ccccc1[N+](=O)[O-])NC1CCCCC1	none (no result: CHOP inhibitor)
CCCCc1ccc(-n2c(Cc3cccs3)n[nH]c2=S)cc1	CHOP inhibitor 77
Cc1cc(SCC(=O)OC/C(O)=C(\C#N)c2nc3ccccc3[nH]2)c(C)cc1Br	CHOP inhibitor 71
CCc1nnc(NC(=O)Cn2nc(-c3ccccc3OC)ccc2=O)s1	CHOP inhibitor 70
CC1(C)CC(N(Cc2ccc(F)cc2)C(=O)c2ccc(F)cc2)CCO1 (stereo not given)	none
CN(Cc1ccccc1)C(=O)CC(c1ccccc1)c1cc(Cl)ccc1O (stereo not given)	none
CC1(C)CC(n2c(=S)[nH]c3ccccc3c2=O)CCO1 (stereo not given)	none
Cc1ccccc1Cn1c(=N)n(CC(=O)c2ccc([N+](=O)[O-])cc2)c2ccccc21	CHOP inhibitor 84 (no result: CHOP UPR activ, XBP1 UPR activ, Jurkat NFkB inh, 697 NFkB inh)
O=C(COc1ccccc1)Nc1ccncc1Cl	none (no result: CHOP inhibitor)
Cc1ccc(N2CCN(C(=O)c3ccccc3Br)CC2)c(C)c1	CHOP inhibitor 87
COc1ccc(-n2nnnc2SCc2nc3ccccc3s2)cc1	CHOP inhibitor 82
N#C/C(=C\c1c[nH]c2ccccc12)C(=O)NC1CC1	none (no result: CHOP inhibitor)
CCOc1ccc2nc(NCCNC(=O)Nc3ccccc3)c(C#N)cc2c1	CHOP inhibitor 83 (no result: CHOP UPR activ, XBP1 UPR activ, Jurkat NFkB inh, 697 NFkB inh)
